ChEMBL document CHEMBL1765072, “Inhibition of amyloidogenesis by nonsteroidal anti-inflammatory drugs and their hybrid nitrates” (J Med Chem, 2011)
Active and inactive are the calls of the source. The rule behind the calls is not given here.

Experiments:
N2a (Mus musculus) = assay: Cytotoxicity against mouse N2a/APPsw cells assessed as cell viability at 1 uM after 24 hrs by MTT assay relative to control
N2a [1] = assay: Antiamyloidogenic activity in mouse N2A cells transfected with human APP Swedish mutant assessed as amyloid beta (1 to 42) level at 1 uM after 24 hrs by ELISA relative to control
[2] = Cytotoxicity against mouse RAW264.7 cells assessed as cell viability at 10 uM after 24 hrs by MTT assay relative to control; format: cell-based; details: read-out: Activity
Procedure, shortened: (§1)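 RAW 264.7 cells given 0.5 mg/ml MTT in medium for 4 h, washed with PBS; formazan dissolved in DMSO, shaken 30 min, absorbance read at 570 nm against a 630 nm reference. Viability expressed relative to DMSO control.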

RAW264.7 [3] = assay: Antiinflammatory activity against mouse RAW264.7 cells assessed as LPS-induced nitrate production at 10 uM treated 30 mins before LPS challenge measured after 24 hrs by Griess reagent method relative to control
N2a [4] = assay: Antiamyloidogenic activity in mouse N2A cells transfected with human APP Swedish mutant assessed as reduction of amyloid beta (1 to 42) level at 10 uM after 24 hrs by ELISA; format: functional, cell-based
Procedure, shortened: (§2)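 N2a/APPsw cells (25 × 10⁴/well, plated 24 h prior) washed with PBS and treated with drug in DMEM with 0.2 % FBS for 24 h. Supernatant got NaN₃ (0.01 % final) and protease inhibitors, was centrifuged, and Aβ1–42 was measured by human sandwich ELISA. Values normalized to DMSO vehicle; mean and s.e.m., at least 4 experiments on separate passages.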

N2a [5] = assay: Antiamyloidogenic activity in mouse N2A cells transfected with human APP Swedish mutant assessed as increase of amyloid beta (1 to 37) level at 10 uM after 24 hrs by ELISA; format: functional, cell-based; details: in the assay text read “immunoprecipitation MALDI-TOF” for “ELISA”
Procedure, shortened: (§3)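 N2a cells stably expressing Swedish-mutant human APP, 1 × 10⁶ cells/well, drug-treated 24 h in DMEM with 0.2 % FBS without G418. Conditioned media got NaN₃, protease inhibitors and a ~1 ng/mL Aβ1–43 internal standard, then biotinylated 4G8/6E10 immunoprecipitation and linear-positive MALDI-TOF. Peak heights were normalized to Aβ1–43, then to DMSO control.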

N2a [6] = assay: Antiamyloidogenic activity in mouse N2A cells transfected with human APP Swedish mutant assessed as increase of amyloid beta (1 to 38) level at 10 uM after 24 hrs by ELISA; format: functional, cell-based; details: in the assay text read “immunoprecipitation MALDI-TOF” for “ELISA”
Procedure, shortened: as §3

[7] = Cytotoxicity against mouse RAW264.7 cells assessed as cell viability at 100 uM after 24 hrs by MTT assay relative to control; format: cell-based; details: read-out: Activity
Procedure, shortened: as §1

N2a [8] = assay: Antiamyloidogenic activity in mouse N2A cells transfected with human APP Swedish mutant assessed as reduction of amyloid beta (1 to 42) level at 0.5 uM after 24 hrs by ELISA; format: functional, cell-based
Procedure, shortened: as §2

RAW264.7 [9] = assay: Antiinflammatory activity against mouse RAW264.7 cells assessed as LPS-induced nitrate production at 100 uM treated 30 mins before LPS challenge measured after 24 hrs by Griess reagent method relative to control
N2a [10] = assay: Antiamyloidogenic activity in mouse N2A cells transfected with human APP Swedish mutant assessed as increase of amyloid beta (1 to 42) level at 100 uM after 24 hrs by ELISA; format: functional, cell-based
N2a [11] = assay: Antiamyloidogenic activity in mouse N2A cells transfected with human APP Swedish mutant assessed as increase of amyloid beta (1 to 42)/(1 to 40) ratio at 100 uM after 24 hrs by ELISA; format: functional, cell-based
N2a [12] = assay: Antiamyloidogenic activity in mouse N2A cells transfected with human APP Swedish mutant assessed as increase of amyloid beta (1 to 40) level at 100 uM after 24 hrs by ELISA; format: functional, cell-based

Structure (SMILES) | viability at 24 h, 1 µM (N2a (Mus musculus)) | level, % of control at 1 µM (N2a [1]) | viability at 24 h, 10 µM [2] | level, % of control at 10 µM (RAW264.7 [3]) | further results
CCC(CC)(C(=O)O)c1ccc(-c2ccccc2)c(F)c1 | 95.5% | 124% | – | – | –
CCC(C#N)(CC)c1ccc(-c2ccccc2)c(F)c1 | 97.3% | 125% | – | – | –
COc1ccc2c(c1)c(CC(=O)NCCc1cccnc1)c(C)n2C(=O)c1ccc(Cl)cc1 | – | 135% | 95.6% | 100% | –
CC1=C(CC(=O)O)c2cc(F)ccc2/C1=C\c1ccc([S+](C)[O-])cc1 (stereo not given) | – | 100% | 104% | 85.7% | inhibition (N2a [4]): Active; Activity (N2a [5]): Active; Activity (N2a [6]): Active
O=C(OCCO[N+](=O)[O-])C1(c2ccc(-c3ccccc3)c(F)c2)CC1 | – | – | – | – | viability at 24 h, 100 µM [7]: 113%; inhibition (N2a [8]): Active; level, % of control at 100 µM (RAW264.7 [9]): 47.3%
COc1ccc2c(c1)c(CNCCO)c(C)n2C(=O)c1ccc(Cl)cc1 | – | 118% | 100% | 52.5% | –
NC(=O)C(F)(F)c1ccc(-c2ccccc2)c(F)c1 | 102% | 115% | 100% | 82.2% | –
N#CC(F)c1ccc(-c2ccccc2)c(F)c1 (stereo not given) | 93.1% | 65.6% | – | – | –
O=C(O)CC1=C/C(=C/c2ccc(SC(F)(F)F)cc2)c2ccc(F)cc21 | – | 99.4% | 104% | 1.7% | –
CSc1ccc(/C=C2/C=C(CC(=O)NCc3ccccc3)c3cc(F)ccc32)cc1 | – | 94.5% | 100% | 58.4% | –
O=C(OCCBr)C1(c2ccc(-c3ccccc3)c(F)c2)CC1 | – | – | – | – | viability at 24 h, 100 µM [7]: 109%; level, % of control at 100 µM (RAW264.7 [9]): 18.9%
NC(=O)C(F)c1ccc(-c2ccc(F)cc2)c(F)c1 (stereo not given) | 69.1% | – | 90.6% | 74.7% | –
O=C(O)C1(c2ccc(-c3ccc(F)cc3)c(F)c2)CC1 | 102% | 90.4% | 102% | 86.4% | –
N#CC(F)(F)c1ccc(-c2ccc(F)cc2)c(F)c1 | 98.2% | 125% | 98.2% | 75.7% | –
COc1ccc2c(c1)c(CC(=O)Nc1ccc(Cl)cc1)c(C)n2C(=O)c1ccc(Cl)cc1 | – | 295% | 92.2% | 68.6% | –
CCNC(=O)CC1=C/C(=C/c2ccc(SC)cc2)c2ccc(F)cc21 | – | 95.7% | 104% | 80.4% | –
O=C(O)C(F)c1ccc(-c2ccccc2)c(F)c1 (stereo not given) | 98.7% | 91.8% | 92.7% | 81.5% | –
N#CC(F)c1ccc(-c2ccc(F)cc2)c(F)c1 (stereo not given) | 69.4% | – | 84.5% | 65.3% | –

Structure (SMILES) | viability at 24 h, 1 µM (N2a (Mus musculus)) | level, % of control at 1 µM (N2a [1]) | viability at 24 h, 10 µM [2] | level, % of control at 10 µM (RAW264.7 [3]) | further results
CSc1ccc(/C=C2/C(C)=C(CC(=O)O)c3cc(F)ccc32)cc1 [SULINDAC SULFIDE] | – | 82.6% | – | – | –
COc1ccc2c(c1)c(CC(=O)O)cn2C(=O)c1ccc(Cl)cc1 | – | 102% | 97.9% | 65.9% | –
O=C(OCCBr)C1(c2ccc(-c3ccc(C(F)(F)F)cc3)c(F)c2)CC1 | – | – | – | – | viability at 24 h, 100 µM [7]: 113%; level, % of control at 100 µM (RAW264.7 [9]): 14.7%
O=C(O)C(O)c1ccc(-c2ccccc2)c(F)c1 (stereo not given) | 101% | 82.5% | 89.1% | 59% | –
C[S+]([O-])c1ccc(/C=C2/C=C(CC(=O)O)c3cc(F)ccc32)cc1 (stereo not given) | – | 95% | 104% | 91.6% | –
O=C(OCCO[N+](=O)[O-])C1(c2ccc(-c3ccc(C(F)(F)F)cc3)c(F)c2)CC1 | – | – | – | – | viability at 24 h, 100 µM [7]: 128%; level, % of control at 100 µM (RAW264.7 [9]): 42.8%
CC(F)(C(=O)O)c1ccc(-c2ccccc2)c(F)c1 (stereo not given) | 101% | 98.8% | 99.7% | 80.8% | –
O=C(OCCO[N+](=O)[O-])C1(c2ccc(-c3ccc(Cl)c(Cl)c3)c(F)c2)CC1 | – | – | – | – | viability at 24 h, 100 µM [7]: 135%; level, % of control at 100 µM (RAW264.7 [9]): 40%
NC(=O)C(F)c1ccc(-c2ccccc2)c(F)c1 (stereo not given) | 103% | 101% | – | – | –
NC(=O)C(F)(F)c1ccc(-c2ccc(F)cc2)c(F)c1 | 95.9% | 109% | 98.8% | 84.1% | –
O=C(O)C1(c2ccc(-c3ccc(C(F)(F)F)cc3)c(F)c2)CC1 | 97.2% | 99.3% | – | – | viability at 24 h, 100 µM [7]: 102%; level, % of control at 100 µM (RAW264.7 [9]): 62.4%
O=C(O)C1(c2ccc(-c3ccccc3)c(F)c2)CC1 | 103% | 69.5% | – | – | viability at 24 h, 100 µM [7]: 101%; level, % of control at 100 µM (RAW264.7 [9]): 60.7%
O=C(O)CC1=C/C(=C/c2ccc(C(F)(F)F)cc2)c2ccc(F)cc21 | – | 91% | 100% | 29.2% | –
CCC(C#N)(CC)c1ccc(-c2cccc3ccccc23)c(F)c1 | 91.6% | 105% | 107% | 91.3% | –
O=C(O)C1(c2ccc(-c3ccc(Cl)c(Cl)c3)c(F)c2)CC1 | – | 125% | – | – | viability at 24 h, 100 µM [7]: 19.1%
O=C(OCCBr)C1(c2ccc(-c3ccc(Cl)c(Cl)c3)c(F)c2)CC1 | – | – | – | – | Activity (N2a [10]): Active; Activity (N2a [11]): Active; viability at 24 h, 100 µM [7]: 114%; Activity (N2a [12]): Active; level, % of control at 100 µM (RAW264.7 [9]): 27.8%
O=C(O)C(O)c1ccc(-c2ccc(F)cc2)c(F)c1 (stereo not given) | 99.7% | 106% | 102% | 76.3% | –
